High-throughput results from PubChem.
The list is not random: actives were taken first. Their share in the collection is about 1.4%.
CAL PDZ FP-1 – inhibitors of human CAL PDZ peptide binding | Q9HD26 | purified CAL PDZ, TMR-peptide fluorescence polarization, 1 h | inhibition, % at 24.9 µM | actives 0.92% (n = 300,000);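 active = mean inhibition of at least 30% with at least half of replicates also reaching 30%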;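 note: 0% = DMSO neutral control and 100% = excess unlabeled competitor peptide PRC23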
Tb MetRS inh – Trypanosoma brucei MetRS inhibition | AID 624268 | inhibition, % at 11.9 µM | purified T. brucei MetRS, ATP depletion, Kinase-Glo luminescence | actives 0.4% (n = 360,000);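 active = inhibition above a per-plate cutoff of the control wells' mean inhibition plus 3 SD, cut at about 5.5% in these data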;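 note: 0% = DMSO wells median and 100% = median of wells with control inhibitor compound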
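Dosing: 11.9 µM single point; system: parasite MetRS enzyme; technique: luminescence of leftover ATP; times: 15 min enzyme-compound preincubation, 2 h reaction, 10 min detection, 25 °C; replicates: each compound tested once; read-out basis: percent inhibition relative to median high and low control wells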
CAL PDZ FP-2 – human CAL PDZ-peptide interaction inhibition | inhibition, % at 20 µM | actives 0.02% (n = 330,000) | AID 504414 | purified CAL PDZ, TMR-peptide fluorescence polarization, 1 h | Q9HD26;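 active = highest replicate inhibition of at least 40%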;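 note: plate controls were DMSO neutral control wells for no effect and unlabeled competitor peptide control wells for full effect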
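Material: tagged CAL PDZ protein CerCALP, purified; buffer or medium: sodium phosphate/NaCl buffer pH 7.4 with TCEP, IgG, Thesit; also added: fluorescent TMR peptide probe; schedule: 1 h incubation at room temperature before polarization reading; technique: fluorescence polarization from S- and P-plane intensities, G-factor corrected; control set: unlabelled peptide and DMSO controls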
CDK5 inh – inhibitors of human CDK5/p35 kinase; Recombinant CDK5/p35, ADP-Glo luminescence, 60 min; Q00535+Q15078; actives 0.01% (n = 330,000); inhibition, % at 10 µM;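 active = highest replicate inhibition of at least 50% and at least 75% of replicates reaching 50%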;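 note: plate controls were DMSO neutral control for no effect and GW8510 at 10 µM for full effect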
Target sequence (Q00535 whole entry, looked up): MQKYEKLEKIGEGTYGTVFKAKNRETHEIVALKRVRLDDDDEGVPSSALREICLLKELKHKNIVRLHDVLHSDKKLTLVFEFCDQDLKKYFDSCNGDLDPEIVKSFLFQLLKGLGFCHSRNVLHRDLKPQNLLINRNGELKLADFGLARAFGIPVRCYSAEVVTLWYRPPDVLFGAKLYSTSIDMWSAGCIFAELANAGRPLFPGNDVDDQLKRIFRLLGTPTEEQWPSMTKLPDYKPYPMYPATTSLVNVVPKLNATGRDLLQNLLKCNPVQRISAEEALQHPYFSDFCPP
Target sequence (Q15078 whole entry, looked up): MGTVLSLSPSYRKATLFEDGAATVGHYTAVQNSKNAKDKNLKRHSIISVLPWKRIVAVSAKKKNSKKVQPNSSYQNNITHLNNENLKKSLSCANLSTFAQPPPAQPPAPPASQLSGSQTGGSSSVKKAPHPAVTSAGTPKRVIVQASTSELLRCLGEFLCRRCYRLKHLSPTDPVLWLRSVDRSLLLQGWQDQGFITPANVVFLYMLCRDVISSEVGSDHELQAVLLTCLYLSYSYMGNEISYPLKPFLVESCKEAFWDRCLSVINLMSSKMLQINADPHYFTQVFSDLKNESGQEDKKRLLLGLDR
Dyrk1A ADPGlo – inhibitors of rat Dyrk1A kinase; Q63470; ADP-Glo luminescence, NFATc1 peptide; inhibition, % at 12.5 µM; actives 0.43% (n = 310,000); AID 504441; in the data active = inhibition above about 50%;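 note: plate controls were vehicle with enzyme for no effect and no enzyme for full effect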
PvdQ acylase – P. aeruginosa PvdQ acylase inhibition; purified PvdQ acylase, fluorescence plate reader; inhibition, % at 10 µM; actives 0.063% (n = 340,000); AID 488965; in the data active = inhibition above about 30%, passing the limit was not always enough;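 note: 0% = vehicle neutral wells and 100% = reference inhibitor wells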
Active calls of the source: *; . = not tested or not shown; + = active, no number; ! = a repeat was not active.

SMILES	CAL PDZ FP-1	Tb MetRS inh	CAL PDZ FP-2	CDK5 inh	Dyrk1A ADPGlo	PvdQ acylase
COc1ccc(CCNC(=O)Cn2c(=O)n(-c3ccc(F)cc3F)c(=O)c3sccc32)cc1OC	32*	-1	.	1	-1	-10
COc1ccc(NC(=O)N(C)[C@H]2C[C@H]3c4[nH]c5ccccc5c4CCN3C(=O)[C@H]2CO)cc1	.	0	.	.	.	.
Cc1cc2c(cc1C)-n1nnnc1C(N1CCN(CC(=O)NC(C)C)CC1)C(=O)N2 (stereo unspecified)	.	0	.	.	.	.
COC(=O)C1=C(C)NC(C)=C(C(=O)OC)C1C(=O)OC(C)C(=O)c1ccccc1 (stereo unspecified)	50*!	0	0	1	0	-9
Cc1ccc(C)c(NC(=O)CN(C)C(=O)c2ccc(-c3ccc(Cl)cc3)o2)c1	-1	-1	-2	0	-2	11
COc1ccc(CCNC(=O)C(=O)N/N=C/c2cccs2)cc1OC	78*	0	-1	-2	-2	-12
Cc1cc(=O)c(C(=O)O)nn1-c1cccc(C(F)(F)F)c1	73*	-1	0	0	-5	-4
CCn1c(SCC(=O)Nc2cc(C)on2)nnc1-c1cccc(C)c1	48*	0	0	2	0	-17
COc1ccccc1-c1sc2ccccc2c1-c1ccc(O)cc1	1	-2	0	3	1	1
COc1ccc(C(O)c2nc(-c3ccc(F)c(Cl)c3)cs2)cc1 (stereo unspecified)	.	0	.	.	.	.
Cc1ccc(S(=O)(=O)N2C[C@H]3n4c(=O)ccc(=O)n4C[C@H](OC(=O)NCc4ccco4)[C@@]3(O)C2)cc1	.	-1	.	.	.	.
O=C(NCCCN1CCOCC1)c1ccc2c(c1)N(Cc1cccc(Cl)c1)C(=O)c1ccccc1S2=O (stereo unspecified)	37*	0	-1	-1	-4	-14
CC1CC1C(=O)N1CCN(S(=O)(=O)c2cc(C(F)(F)F)cc(C(F)(F)F)c2)CC1 (stereo unspecified)	76*	0	0	2	.	-9
O=C(CNS(=O)(=O)c1cccc(Br)c1)NCCCc1ccccc1	44*	0	-1	0	-8	-9
O=[N+]([O-])c1ccc2c(c1)Cc1cc(F)ccc1-2	.	0	0	-1	.	87*
COc1cccc(N2CCN(C(=O)c3ccc(OC)c(S(=O)(=O)NC4CC4)c3)CC2)c1	.	0	.	.	.	.
COc1ccc(C)cc1N(CC(=O)NC1CCCC1)C(=O)Cn1nnc(-c2ccc(C)o2)n1	103*	0	0	0	1	-19
Cc1ccc(S(=O)(=O)Nc2ccc(NC(=O)Nc3cccc(C(F)(F)F)c3)cc2)cc1	74*	1	-2	-1	2	-12
COc1ccccc1NC(=O)c1ccccc1S(=O)(=O)c1ccc([N+](=O)[O-])cc1	72*	0	0	0	1	-6
O=C(CSc1ccc(-c2cccc([N+](=O)[O-])c2)nn1)N1CCCC1	65*	-1	.	-1	7	-15
Cc1cccc(CNc2ncnc3ccc(-c4ccccc4Cl)cc23)c1	-2	4	-1	0	6	-18
CN(c1ccccc1)S(=O)(=O)c1cccc(C(=O)NCCc2c[nH]c3ccccc23)c1	59*	0	9	0	-6	-14
COc1ccc(-c2nc(N)ncc2-c2ccccc2)c(O)c1	8	0	1	1	-1	2
CC(C)(C)OC(=O)N1CCC(NC(=O)c2[nH]cnc2C(=O)Nc2cccc(Cl)c2)CC1	45*	0	0	1	-5	-9
CCN1/C(=C/C=C/c2oc3ccc(-c4ccccc4)cc3[n+]2CC)Oc2ccc(-c3ccccc3)cc21	36*	0	-4	0	-1	-11
SMILES	CAL PDZ FP-1	Tb MetRS inh	CAL PDZ FP-2	CDK5 inh	Dyrk1A ADPGlo	PvdQ acylase
COc1cc(NC(=O)CN(C)S(=O)(=O)c2cccs2)cc(OC)c1	-2	0	-2	.	.	3
Cc1cccc(C)c1NC(=O)CN(C)C(=O)c1ccc(-n2cncn2)c([N+](=O)[O-])c1	-6	0	-3	-1	-2	1
O=C(C1CCN(S(=O)(=O)c2cnc[nH]2)CC1)N1CCN(c2ccc([N+](=O)[O-])cc2)CC1	49*	0	-1	1	8	-20
C(=C\c1nnc(-c2cccs2)o1)/c1ccccc1	-2	-1	-5	-1	2	38*
N#C/C(=C(/O)c1ccccc1F)c1nc2cc(C(F)(F)F)ccc2s1	-1	0	1	0	-4	-6
C/C(=N\NC(=O)c1ccc2c(c1)OCO2)c1ccco1	50*	0	-1	12	.	-9
CCOc1ccc(NC(=O)OCCN2CCN(CCc3ccccc3)C(C)C2)cc1 (stereo unspecified)	-5	0	-1	1	.	4
COCCn1c(SCc2ccc(F)cc2)nc2ccccc2c1=O	+	0	0	1	1	-5
O=C(COc1ccc(-n2cnnn2)cc1)NC(=O)NCc1ccccc1	50*	-2	-2	0	-1	4
Cc1ccc(C(=O)NCCCN2CCOCC2)cc1N1CCCC1=O	40*	0	.	1	7	-12
O=C(c1ccccc1)c1ccc2ccccc2c1	-4	0	0	-1	5	-10
O[C@@H](c1cc(C(F)(F)F)nc2c(C(F)(F)F)cccc12)[C@H]1CCCCN1	1	-1	-1	3	0	-11
Cc1cc(NS(=O)(=O)c2ccc(NC(=S)NC(=O)c3cccc(S(=O)(=O)N(C)C)c3)cc2)no1	52*	0	-3	-1	.	-12
CCN(CC(=O)NCc1cccs1)C(=O)c1cc(=O)[nH]c2ccccc12	74*	0	0	-1	-3	-10
O=C(OCC(=O)N1CCN(C(=O)c2ccco2)CC1)c1cncc(Br)c1	36*	0	1	-1	.	-20
Cc1csc(SCC(=O)Nc2ccc3[nH]c(=O)[nH]c3c2)n1	106*	0	0	1	12	-20
Cc1ccc(O)c(C(=O)C=Cc2ccccc2)c1	-5	0	-1	-1	-6	4
Cc1ccnc(NC(=O)c2cccc(S(=O)(=O)N3CCCC3)c2)c1	0	-1	-2	3	2	4
O=C(CSc1nc(=O)n(CCCN2CCOCC2)c2c1CCCC2)Nc1cccc(Cl)c1	-7	0	-1	1	-6	-17
O=C(NCCN1CCN(c2ccccc2)CC1)Nc1ccc(Cl)cc1	-5	1	-3	-1	1	-19
COc1ccc(C2C(C(=O)c3ccco3)=C(O)C(=O)N2CC2CCCO2)cc1OC (stereo unspecified)	52*	0	0	1	0	-19
